Consider 14 compounds from ChEMBL document CHEMBL1145810, “Synthesis and complement inhibitory activity of B/C/D-ring analogues of the fungal metabolite 6,7-diformyl-3',4',4a',5',6',7',8',8a'-octahydro-4,6',7'-trihydroxy- 2',5',5',8a'-tetramethylspiro[1'(2'H)-naphthalene-2(3H)-benzofuran]” (J Med Chem, 2003).

One may read the IC50 as the concentration that inhibits the measured activity by half. The low end stands for higher potency, the high end for lower potency.

The nature of assay [1]: Inhibitory activity against proteolytic release of C5a in activated human serum was determined. Format: functional. In a few lines:
(§1)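 Human serum (73% of final volume) equilibrated with a range of compound concentrations dissolved in 0.10 M HEPES, 0.15 M NaCl, pH 7.4. Serum then activated with heat-aggregated IgG, and C5a[desArg] and C3a[desArg] quantified. Fractional inhibition taken relative to the no-compound sample and to the background level without aggregated IgG. n = 3 (one compound n = 2).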

The species named for assay [2] is Homo sapiens. The assay is described as follows: Ability to inhibit complement-mediated erythrocyte lysis (hemolysis) in human serum. It is filed as functional, organism-based. In a few lines:
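Antibody-sensitized sheep erythrocytes incubated with compound and diluted human serum, 60 min at 37 °C. Cells pelleted by centrifugation; released hemoglobin read at 410 nm in supernatant. Each sample paired with a serum-free control for complement-independent lysis, which was subtracted. Fractional inhibition taken relative to the no-compound sample.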

Assay [3] is filed under the species Oryctolagus cuniculus. The assay is described as follows: Ability to inhibit lysis of rabbit erythrocytes by the alternative complement pathway was determined. It is filed as functional, organism-based. In a few lines: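 Alternative-pathway hemolysis of rabbit erythrocytes. Cells incubated with compound and human serum for 60 min at 37 °C. Supernatant hemoglobin read at 410 nm after centrifugation. Serum-free background was subtracted and inhibition taken relative to the no-compound sample.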

Assay [4] can be described thus: Inhibitory activity against proteolytic release of C3a in activated human serum was determined. It is filed as functional. In short, it runs like this: as §1

Take `C[C@@H]1CCC2C(C)(C)[C@H](O)[C@H](O)C[C@]2(C)C12Cc1c(O)cc(C(=O)O)c(C=O)c1O2` (stereo partly drawn): the 50% inhibitory concentration (IC50) is 3 mM in assay [1], 0.57 mM in assay [2] and 0.33 mM in assay [3].
On to `COc1cc(C=O)c(C(=O)O)c2c1CC1(CCCCC1)O2`, for which the values for the IC50 in assay [2] and in assay [3] were 1.7 mM and 1.9 mM, respectively.
In the same order, the values of `O=C(O)c1cc(O)c2c(c1)OC1(CCCCC1)C2` are 1.5 mM and 3.8 mM.
As for `O=C(O)c1ccc(O)cc1O` [2,4-DIHYDROXYBENZOIC ACID], the IC50 in assay [1] was 22 mM.
As to `COc1cc(C(=O)O)cc2c1CC1(CCCCC1)O2`, the IC50 amounted to 0.53 mM in assay [2] and 2.2 mM in assay [3].
The compound `O=C(O)c1ccc(O)c2c1OC1(CCCCC1)C2` returned an IC50 in assay [2] of 3 mM.
With `COc1cc(C(=O)O)c(C(=O)O)c2c1CC1(CCCCC1)O2`, the results for the IC50 in assay [2] and in assay [3] were 0.8 mM and 1.2 mM, respectively.
`COc1ccc(C(=O)O)c2c1CC1(CCCCC1)O2`: the IC50 is 5 mM in assay [1], 1.3 mM in assay [2], 2.2 mM in assay [3] and 22 mM in assay [4].
Take `COc1cc(C(=O)O)c(C=O)c2c1CC1(CCCCC1)O2`: the figures for the IC50 in assay [1], in assay [2] and in assay [3] were 0.5 mM, 0.16 mM and 0.73 mM, respectively.
For the compound `COc1ccc(C(=O)O)c(O)c1CC1=CCCCC1`, half-maximal inhibition in assay [2] (IC50) required 2.1 mM.
On to `COc1cc(C(=O)O)cc(O)c1CC1=CCCCC1`, for which the half-maximal inhibitory concentration (IC50) in assay [2] turned out to be 0.82 mM; in assay [3], 3.5 mM.
Turning to `COc1cc2c(c3c1CC1(CCCCC1)O3)C(=O)OC2`, the IC50 in assay [1] is 1.3 mM; in assay [4], 0.7 mM.
For `O=C(O)c1ccccc1O` [SALICYLIC ACID], the half-maximal inhibitory concentration (IC50) in assay [1] stood at 21 mM.
For the compound `COc1ccc(C=O)c2c1CC1(CCCCC1)O2`, the IC50 amounted to 8 mM in assay [1] and 13 mM in assay [4].
